Results: ChEMBL document CHEMBL1145926, “Polyamine-iron chelator conjugate” (J Med Chem, 2003)
pIC50, pKi: −log10 of the molar value.

Legend:
[1] = target: Diamine acetyltransferase 1 (Mus musculus) (UniProt P48026); assay: Compound was tested for the enzyme activity against Spermidine/spermine N1-acetyl transferase (SSAT) in L1210 cells and expressed as percent compound found in untreated controls.; assay type: cell-based
Outline: (§1)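 L1210 cells were treated for 48 h at 10 µM, or at 0.2 µM for the conjugate. SSAT activity was measured as [14C]N1-acetylspermidine formed from spermidine and [14C]acetyl-CoA, expressed as percent of untreated control. The positive control was 2 µM DENSPM. Results are the mean of at least three experiments.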

[2] = target: T1, S-adenosylmethionine decarboxylase proenzyme 1 (Mus musculus) (UniProt P0DMN7); assay: Compound was tested for the enzyme activity against S-Adenosyl-methionine decarboxylase in L1210 cells and expressed as percent compound found in untreated controls.; assay type: cell-based
T1 sequence (whole entry): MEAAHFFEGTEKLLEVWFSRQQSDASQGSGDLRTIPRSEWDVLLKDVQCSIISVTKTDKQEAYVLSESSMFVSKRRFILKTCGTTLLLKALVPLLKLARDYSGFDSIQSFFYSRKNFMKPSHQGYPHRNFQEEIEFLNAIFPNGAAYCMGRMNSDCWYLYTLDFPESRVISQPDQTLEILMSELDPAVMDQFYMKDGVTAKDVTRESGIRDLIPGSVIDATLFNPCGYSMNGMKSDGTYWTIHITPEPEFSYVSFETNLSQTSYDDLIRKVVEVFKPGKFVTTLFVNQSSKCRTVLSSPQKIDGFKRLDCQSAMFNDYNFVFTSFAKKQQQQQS
Outline: (§2)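 L1210 cells were treated at 1 µM for 6 h. AdoMetDC activity was measured as 14CO2 released from [14C]carboxyl-labeled S-adenosyl-L-methionine and expressed as percent of untreated control. Controls were untreated cells and 1 µM DEHSPM-treated cells. Results are the mean of at least three experiments.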

[3] = Compound was tested for the inhibition of spermidine transporter by using [3H]SPD transport in L1210 cell; assay type: functional, cell-based, Mus musculus
Outline: (§3)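 L1210 cell suspensions were incubated in culture medium with [3H]spermidine, either alone or with graduated concentrations of competitor. Cells were pelleted, washed, digested, neutralized and scintillation-counted. Ki was derived from Lineweaver–Burk plots assuming competitive inhibition against spermidine, as the mean of two to three experiments.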

L1210 [4] = assay: Compound was determined for spermine (SPM) level in L1210 cells after treatment at a concentration of 0.2 uM and expressed as percent compound found in untreated controls.; assay type: functional, Mus musculus
Outline: (§4)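 L1210 cells in RPMI-1640 with 10% FBS, HEPES-MOPS, 1 mM glutamine and 1 mM aminoguanidine were exposed to 0.2 µM during log growth for 48 h. Cells were washed three times in ice-cold incomplete medium, extracted with 0.6 N perchloric acid and freeze-fractured three times. Putrescine, spermidine and spermine were measured by HPLC and expressed as percent of untreated control.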

L1210 [5] = assay: Compound was tested for the growth inhibition of L1210 cell at a duration of 96 h; assay type: functional, cell-based; settings: Mus musculus, L1210, 96 h
L1210 [6] = assay: Compound was determined for spermidine (SPD) level in L1210 cells after treatment at a concentration of 0.2 uM and expressed as percent compound found in untreated controls.; assay type: functional, Mus musculus; outline: as §4
L1210 [7] = assay: Compound was determined for putrescine (PUT) level in L1210 cells after treatment at a concentration of 0.2 uM and expressed as percent compound found in untreated controls.; assay type: functional, Mus musculus; outline: as §4
[8] = target: T2, Ornithine decarboxylase (Mus musculus) (UniProt P00860); assay: Compound was tested for the enzyme activity against ornithine decarboxylase (ODC) in L1210 cells and expressed as percent compound found in untreated controls.; assay type: cell-based
T2 sequence (whole entry): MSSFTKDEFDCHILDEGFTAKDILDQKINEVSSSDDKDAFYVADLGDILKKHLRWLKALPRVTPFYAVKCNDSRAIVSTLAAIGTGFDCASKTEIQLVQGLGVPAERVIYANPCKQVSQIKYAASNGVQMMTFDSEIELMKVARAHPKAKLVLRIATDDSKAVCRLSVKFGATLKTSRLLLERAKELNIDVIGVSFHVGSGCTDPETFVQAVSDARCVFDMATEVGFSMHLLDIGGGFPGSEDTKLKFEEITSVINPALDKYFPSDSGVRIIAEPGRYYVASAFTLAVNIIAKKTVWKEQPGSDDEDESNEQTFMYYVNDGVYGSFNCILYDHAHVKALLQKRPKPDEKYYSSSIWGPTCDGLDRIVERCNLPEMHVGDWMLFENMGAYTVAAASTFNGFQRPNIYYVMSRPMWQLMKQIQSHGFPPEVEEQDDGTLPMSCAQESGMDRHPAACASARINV
Outline: (§5)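 L1210 cells were treated at 1 µM for 4 h. ODC activity was measured as 14CO2 released from [14C]carboxyl-labeled L-ornithine and expressed as percent of untreated control. Controls were untreated cells and 1 µM DEHSPM-treated cells. Results are the mean of at least three experiments.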

L1210 [9] = assay: Compound was determined for spermidine (SPD) level in L1210 cells after treatment at a concentration of 100 uM and expressed as percent compound found in untreated controls.; assay type: functional, Mus musculus
L1210 [10] = assay: Compound was determined for putrescine (PUT) level in murine L1210 cells after treatment at a concentration of 100 uM and expressed as percent compound found in untreated controls.; assay type: functional, Mus musculus
[11] = target: Diamine acetyltransferase 1 (Mus musculus) (UniProt P48026); assay: Compound was tested for the enzyme activity against Spermidine/spermine N1-acetyl transferase (SSAT) in murine L1210 cells and expressed as percent compound found in untreated controls.; assay type: cell-based; outline: as §1
L1210 [12] = assay: Compound was determined for spermine (SPM) level in murine L1210 cells after treatment at a concentration of 100 uM and expressed as percent compound found in untreated controls.; assay type: functional, Mus musculus
[13] = Compound was tested for the inhibition of spermidine transporter by using [3H]SPD transport in murine L1210 cell; assay type: functional, cell-based, Mus musculus; outline: as §3
L1210 [14] = assay: Compound was tested for the growth inhibition of murine L1210 cell at a duration of 48 h; assay type: functional, cell-based; settings: Mus musculus, L1210, 48 h
Outline: (§6)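 Log-phase suspension cultures of murine L1210 cells (0.5–1.0 × 10^5 cells/mL) were grown in RPMI-1640 with 10% FBS and 1 mM aminoguanidine at 37 °C and 5% CO2. Cells were treated, reseeded and counted to give percent of control growth. IC50 is the concentration reducing growth to 50% of control after 48 or 96 h, as the mean of at least two experiments.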

L1210 [15] = assay: Compound was tested for the growth inhibition of murine L1210 cell at a duration of 96 h; assay type: functional, cell-based; settings: Mus musculus, L1210, 96 h; outline: as §6
[16] = target: T1, S-adenosylmethionine decarboxylase proenzyme 1 (Mus musculus); assay: Compound was tested for the enzyme activity against S-Adenosyl-methionine decarboxylase in murine L1210 cells and expressed as percent compound found in untreated controls.; assay type: cell-based; outline: as §2
[17] = target: T2, Ornithine decarboxylase (Mus musculus); assay: Compound was tested for the enzyme activity against ornithine decarboxylase (ODC) in murine L1210 cells and expressed as percent compound found in untreated controls.; assay type: cell-based; outline: as §5
L1210 [18] = assay: Compound was determined for putrescine (PUT) level in L1210 cells after treatment at a concentration of 50 uM and expressed as percent compound found in untreated controls.; assay type: functional, Mus musculus
Outline: (§7)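 Murine L1210 leukaemia cells, kept in log-phase suspension in RPMI-1640 with 10% FBS, 1 mM glutamine and 1 mM aminoguanidine at 37 °C, 5% CO2, were treated at 50 μM for 48 h. Cells were washed three times in ice-cold incomplete medium, extracted with 0.6 N perchloric acid and freeze-fractured. Putrescine, spermidine and spermine were then measured by HPLC and expressed as percent of untreated control.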

L1210 [19] = assay: Compound was determined for spermine (SPM) level in L1210 cells after treatment at a concentration of 50 uM and expressed as percent compound found in untreated controls.; assay type: functional, Mus musculus; outline: as §7
L1210 [20] = assay: Compound was determined for spermidine (SPD) level in L1210 cells after treatment at a concentration of 50 uM and expressed as percent compound found in untreated controls.; assay type: functional, Mus musculus; outline: as §7
L1210 [21] = assay: Compound was determined for spermine (SPM) level in L1210 cells after treatment at a concentration of 100 uM and expressed as percent compound found in untreated controls.; assay type: functional, Mus musculus
L1210 [22] = assay: Compound was determined for putrescine (PUT) level in L1210 cells after treatment at a concentration of 100 uM and expressed as percent compound found in untreated controls.; assay type: functional, Mus musculus
L1210 [23] = assay: Compound was tested for the growth inhibition of L1210 cell at a duration of 48 h; assay type: functional, cell-based; settings: Mus musculus, L1210, 48 h

Sequence of Diamine acetyltransferase 1 (Mus musculus) (P48026 whole entry): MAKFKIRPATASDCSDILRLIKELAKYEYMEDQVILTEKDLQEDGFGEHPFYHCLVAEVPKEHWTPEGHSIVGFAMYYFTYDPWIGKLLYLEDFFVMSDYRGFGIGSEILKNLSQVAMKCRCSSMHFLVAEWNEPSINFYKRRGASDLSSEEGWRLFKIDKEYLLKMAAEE

In the case of `Cc1c(O)c(=O)ccn1CCCNCCCCNCCCN`, the Activity [1] was 275%, the Activity [2] was 77% and the pKi [3] was 5.43. It also gave an Activity (L1210 [4]) of 139%, a pIC50 (L1210 [5]) of 6.70 and an Activity (L1210 [6]) of 64%. For the same compound, the Activity (L1210 [7]) was 33% and the Activity [8] was 20%.

`CC(=O)NCCCNCCCCNCCCN` showed an Activity (L1210 [9]) of 71%, an Activity (L1210 [10]) of 24% and an Activity [11] of 180%. It also gave an Activity (L1210 [12]) of 111%, a pKi [13] of 5.00 and a pIC50 (L1210 [14]) of less than 4.00. For the same compound, the pIC50 (L1210 [15]) was less than 4.00, the Activity [16] was 86% and the Activity [17] was 25%.

For `Cc1c(O)c(=O)ccn1C` [DEFERIPRONE], the Activity [1] was 108%, the Activity [2] was 120% and the Activity (L1210 [18]) was 104%. For the same compound, the pKi [3] was less than 3.30, the Activity (L1210 [19]) was 127% and the Activity [8] was 114%. It also gave an Activity (L1210 [20]) of 117%.

`CCNCCCNCCCCNCCCN` showed an Activity [1] of 150%.

Work on `CCCNCCCCNCCCN` yielded an Activity (L1210 [21]) of 103%, an Activity [1] of 500% and an Activity [2] of 64%. It also gave an Activity (L1210 [22]) of 0%, an Activity (L1210 [9]) of 33% and a pKi [3] of 5.07. The Activity [8] was 14% and the pIC50 (L1210 [23]) was less than 4.00.
